Laboratory results from ChEMBL document CHEMBL3593207, “Imidazole clubbed 1,3,4-oxadiazole derivatives as potential antifungal agents” (2015).

Key:
Type in all cases: functional
Candida tropicalis [1] = experiment: Antifungal activity against clinical isolates of Candida tropicalis 2356 by broth microdilution assay
Summary of the method: (§1)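 CLSI M27-A3 broth microdilution. Compounds diluted to 1 mg/ml in 1% DMSO. Fluconazole (1 mg/ml) served as positive control, 1% DMSO as vehicle control, with media and culture controls. Triplicate at each concentration, repeated thrice. Inocula came from YPDA stocks subcultured in broth for 48 h at 37 °C.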

Candida albicans [2] = experiment: Antifungal activity against Candida albicans ATCC 10261 by broth microdilution assay; summary of the method: as §1
Candida albicans [3] = experiment: Antifungal activity against clinical isolates of Candida albicans 2367 by broth microdilution assay; summary of the method: as §1
Candida tropicalis [4] = experiment: Antifungal activity against clinical isolates of Candida tropicalis 2029 by broth microdilution assay; summary of the method: as §1
Candida albicans [5] = experiment: Antifungal activity against clinical isolates of Candida albicans 2323 by broth microdilution assay; summary of the method: as §1
Candida tropicalis [6] = experiment: Antifungal activity against Candida tropicalis ATCC 750 by broth microdilution assay; summary of the method: as §1
Candida albicans [7] = experiment: Antifungal activity against clinical isolates of Candida albicans 2779 by broth microdilution assay; summary of the method: as §1

Measured: MIC

CCc1ccnc(-c2nccn2Cc2nnc(-c3ccccc3Cl)o2)c1
> 1000 µg/mL: Candida tropicalis [1] | Candida albicans [2] | Candida albicans [3] | Candida tropicalis [4] | Candida albicans [5] | Candida tropicalis [6] | Candida albicans [7]

CCc1ccnc(-c2nccn2Cc2nnc(-c3ccc(Cl)cc3)o2)c1
> 1000 µg/mL: Candida tropicalis [1] | Candida albicans [2] | Candida albicans [3] | Candida tropicalis [4] | Candida albicans [5] | Candida tropicalis [6] | Candida albicans [7]

CCc1ccnc(-c2nccn2Cc2nnc(-c3ccc(Cl)cc3Cl)o2)c1
> 1000 µg/mL: Candida tropicalis [1] | Candida albicans [2] | Candida albicans [3] | Candida tropicalis [4] | Candida albicans [5] | Candida tropicalis [6] | Candida albicans [7]

CCc1ccnc(-c2nccn2Cc2nnc(COc3ccc(Cl)cc3)o2)c1
> 1000 µg/mL: Candida tropicalis [1] | Candida albicans [2] | Candida albicans [3] | Candida tropicalis [4] | Candida albicans [5] | Candida tropicalis [6] | Candida albicans [7]

CCc1ccnc(-c2nccn2Cc2nnc(Cc3ccc(C(C)C)cc3)o2)c1
> 1000 µg/mL: Candida tropicalis [1] | Candida albicans [2] | Candida albicans [3] | Candida tropicalis [4] | Candida albicans [5] | Candida tropicalis [6] | Candida albicans [7]
